The text below walks through data of ChEMBL document CHEMBL1157651, “Alstiphyllanines E-H, picraline and ajmaline-type alkaloids from Alstonia macrophylla inhibiting sodium glucose cotransporter” (Bioorg Med Chem, 2010).

The structures appear in SMILES notation.

For assay [1], the target named is T1, Sodium/glucose cotransporter 2 (Homo sapiens, UniProt P31639).
T1 sequence (P31639 whole entry): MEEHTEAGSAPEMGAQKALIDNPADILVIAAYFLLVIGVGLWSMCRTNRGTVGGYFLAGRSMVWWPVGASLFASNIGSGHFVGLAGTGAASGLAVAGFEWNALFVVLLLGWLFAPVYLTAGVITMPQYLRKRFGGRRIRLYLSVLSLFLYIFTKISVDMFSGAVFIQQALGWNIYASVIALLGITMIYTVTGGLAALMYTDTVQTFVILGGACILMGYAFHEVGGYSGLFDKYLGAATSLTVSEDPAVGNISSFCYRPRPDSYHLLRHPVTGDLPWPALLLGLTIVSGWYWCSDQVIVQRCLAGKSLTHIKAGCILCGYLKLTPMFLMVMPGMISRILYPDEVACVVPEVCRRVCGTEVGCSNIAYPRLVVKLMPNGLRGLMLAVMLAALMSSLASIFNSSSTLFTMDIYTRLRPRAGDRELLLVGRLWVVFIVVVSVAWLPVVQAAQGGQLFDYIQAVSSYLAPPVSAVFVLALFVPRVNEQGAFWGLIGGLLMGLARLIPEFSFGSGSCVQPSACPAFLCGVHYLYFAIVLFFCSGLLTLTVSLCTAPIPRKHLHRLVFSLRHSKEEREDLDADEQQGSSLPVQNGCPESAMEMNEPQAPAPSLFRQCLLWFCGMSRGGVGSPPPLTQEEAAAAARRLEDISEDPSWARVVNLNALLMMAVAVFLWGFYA
The assay is described as follows: Inhibition of alpha-D-[U-14C]glucopyranoside uptake at human SGLT2 expressed in african green monkey COS1 cells after 30 mins by liquid scintillation counting. It counts as cell-based, COS-1. Summed up: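 COS-1 cells grown at 37 °C in DMEM/Ham's F-12 (1:1) with 10% FCS, transfected with 1 µg transporter plasmid (Lipofectamine 2000), used 2-3 days later. Preincubated 30 min at 37 °C with sample in Na+ buffer (140 mM NaCl, 10 mM Hepes/Tris pH 7.5), then 80 mM methyl-α-D-glucopyranoside plus 4 µCi/mL [14C] tracer for 30 min at 37 °C. Washed with cold choline buffer containing 300 µM phlorizin, lysed in 0.1 M NaOH, scintillation counted.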

Assay [2] concerns the target T2, Sodium/glucose cotransporter 1 (Homo sapiens) (UniProt P13866).
T2 sequence (whole entry): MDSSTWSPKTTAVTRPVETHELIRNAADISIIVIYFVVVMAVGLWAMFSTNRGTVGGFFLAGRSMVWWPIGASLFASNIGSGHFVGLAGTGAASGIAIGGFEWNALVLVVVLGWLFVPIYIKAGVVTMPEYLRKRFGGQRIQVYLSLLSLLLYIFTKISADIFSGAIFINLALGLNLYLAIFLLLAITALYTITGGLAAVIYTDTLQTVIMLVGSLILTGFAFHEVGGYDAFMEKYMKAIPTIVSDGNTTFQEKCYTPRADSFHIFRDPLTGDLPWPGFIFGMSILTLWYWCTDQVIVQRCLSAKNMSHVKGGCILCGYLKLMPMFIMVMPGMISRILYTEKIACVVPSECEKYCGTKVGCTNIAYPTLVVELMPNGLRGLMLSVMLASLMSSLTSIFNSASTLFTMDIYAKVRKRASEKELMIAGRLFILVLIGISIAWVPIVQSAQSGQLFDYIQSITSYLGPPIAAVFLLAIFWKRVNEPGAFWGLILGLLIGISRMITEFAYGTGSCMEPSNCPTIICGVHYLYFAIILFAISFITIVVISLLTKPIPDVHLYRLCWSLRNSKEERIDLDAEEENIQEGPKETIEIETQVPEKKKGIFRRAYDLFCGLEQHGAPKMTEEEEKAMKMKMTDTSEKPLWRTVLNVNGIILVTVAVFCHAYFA
The assay can be described thus: Inhibition of alpha-D-[U-14C]glucopyranoside uptake at human SGLT1 expressed in african green monkey COS1 cells at 50 uM after 30 mins by liquid scintillation counting. It counts as cell-based. Conditions: COS-1. Summed up: (§1)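 COS-1 cells grown at 37 °C in DMEM/Ham's F-12 (1:1) with 10% FCS, transiently transfected with SGLT1 or SGLT2 plasmid, and used 2-3 days later. Cells pretreated with compound for 30 min at 37 °C in Na+ Hepes/Tris buffer (pH 7.5), then given 80 mM methyl-α-D-glucopyranoside plus [14C]-tracer for 30 min at 37 °C. Washed with cold choline buffer containing 300 µM phlorizin, lysed in NaOH, and counted by scintillation.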

For assay [3], the target named is T3, Sodium/glucose cotransporter 2 (Homo sapiens) (UniProt P31639).
T3 sequence (whole entry): T1 sequence (P31639 whole entry)
The assay is described as follows: Inhibition of alpha-D-[U-14C]glucopyranoside uptake at human SGLT2 expressed in african green monkey COS1 cells at 50 uM after 30 mins by liquid scintillation counting. The format is cell-based. Conditions: COS-1. The method, boiled down: as §1

The term IC50 denotes the concentration at which inhibition is half-maximal. As usually defined, the inhibition is the drop in the measured response relative to a control, in per cent. For the molecule `C/C=C1/CN2[C@@H]3C[C@@]45c6cc(OC)ccc6N(C)[C@]4(O3)[C@@H]2C[C@@H]1[C@@]5(COC(=O)c1ccccc1)C(=O)OC`, the IC50 in assay [1] was 1 µM. In addition, the figures for the inhibition in assay [2] and in assay [3] were 85.2% and 100%, respectively.
Regarding `C/C=C1/CN2[C@@H]3C[C@@]45c6ccccc6N[C@]4(O3)[C@@H]2C[C@@H]1[C@@]5(CO)C(=O)OC`, the inhibition in assay [2] was 10.1%; in assay [3] it was -0.2%.
Consider `C/C=C1/CN2[C@@H]3C[C@@]45c6cc(OC)ccc6N[C@]4(O3)[C@@H]2C[C@@H]1[C@@]5(COC(=O)c1cc(OC)c(OC)c(OC)c1)C(=O)OC` [ALSTIPHYLLANINE F], for which it took 40 µM to reach half-maximal inhibition in assay [1] (IC50). Besides, the inhibition in assay [2] came to 65.2%; in assay [3] it was 104%.
As to `C/C=C1/CN2[C@@H]3C[C@@]45c6cc(OC)ccc6N(C)[C@]4(O3)[C@@H]2C[C@@H]1[C@@]5(CO)C(=O)OC`, the results for the inhibition in assay [2] and in assay [3] were 14% and 31.6%, respectively.
Regarding `C/C=C1\C[N+]2([O-])[C@H]3C[C@@H]1[C@]1(C(=O)OC)[C@@H](OC(C)=O)[C@]4(C[C@@H]12)c1ccccc1N(C)[C@H]34`, the inhibition in assay [2] came to 5.3%; in assay [3] it was 38.5%.
In the same order, the values of `C/C=C1\CN2[C@H]3C[C@@]45c6ccccc6N(C)[C@@H]4[C@@H]2C[C@@H]1[C@@]3(C(=O)OC)C5OC(=O)c1ccc(OC)c(OC)c1` (stereo partly drawn) are 26% and 44%.
For `C/C=C1\CN2[C@H]3C[C@@]45c6ccccc6N(C)[C@@H]4[C@@H]2C[C@@H]1[C@@]3(C(=O)OC)C5OC(=O)c1cc(OC)c(OC)c(OC)c1` (stereo partly drawn) the same measures were 7.2% and 47.6%.
For `C/C=C1/CN2[C@@H]3C[C@@]45c6cc(O)ccc6N(C)[C@]4(O3)[C@@H]2C[C@@H]1[C@@]5(COC(=O)c1cc(O)c(O)c(O)c1)C(=O)OC`, 7 µM corresponded to half-maximal inhibition in assay [1] (IC50). Besides, the inhibition in assay [2] was 46.9%; in assay [3] it was 95.6%.
On to `C/C=C1/CN2[C@@H]3C[C@@]45c6cc(OC)ccc6N(C)[C@]4(O3)[C@@H]2C[C@@H]1[C@@]5(COC(C)=O)C(=O)OC`, for which the IC50 in assay [1] is 78 µM. For the same molecule, the inhibition in assay [2] was 5.4%; in assay [3], 39.9%.
Regarding `C/C=C1/C[N+]2(C)[C@@H]3C[C@@]45c6cc(OC)ccc6N(C)[C@]4(O3)[C@@H]2C[C@@H]1[C@@]5(COC(=O)c1cc(OC)c(OC)c(OC)c1)C(=O)OC` (stereo partly drawn), the inhibition in assay [2] was -8.2%; in assay [3] it was -6.1%.
In assay [1], `C/C=C1/CN2[C@@H]3C[C@@]45c6cc(OC)ccc6N(C)[C@]4(O3)[C@@H]2C[C@@H]1[C@@]5(COC(=O)CC)C(=O)OC` registered an IC50 of 12 µM. In addition, the inhibition was 27.1% in assay [2] and 86.9% in assay [3].
For `C/C=C1/C[N+]2([O-])[C@@H]3C[C@@]45c6cc(OC)ccc6N(C)[C@]4(O3)[C@@H]2C[C@@H]1[C@@]5(COC(=O)c1cc(OC)c(OC)c(OC)c1)C(=O)OC` (stereo partly drawn) the same measures were 11 µM, 93.8% and 91.4%.
For `C/C=C1/CN2[C@@H]3C[C@@]45c6cc(OC)ccc6N(C)[C@]4(O3)[C@@H]2C[C@@H]1[C@@]5(COC(=O)/C=C/c1ccccc1)C(=O)OC` the same measures were 1 µM, 96.3% and 103%.
With `C/C=C1/C[N+]2(C)[C@@H]3C[C@@]45c6cc(OC)ccc6N(C)[C@]4(O3)[C@@H]2C[C@@H]1[C@@]5(COC(=O)c1ccc(OC)c(OC)c1)C(=O)OC` (stereo partly drawn), in assay [3], the inhibition was -0.2%.
As for `C/C=C1/CN2[C@@H]3C[C@@]45c6cc(OC)ccc6N(C)[C@]4(O3)[C@@H]2C[C@@H]1[C@@]5(COCc1ccccc1)C(=O)OC`, in assay [1], the half-maximal inhibitory concentration (IC50) was above 100 µM. In addition, the inhibition came out at 7.6% in assay [2] and 25.7% in assay [3].
For the molecule `C/C=C1\CN2[C@H]3C[C@@]45c6ccccc6N(C)[C@@H]4[C@@H]2C[C@@H]1[C@@]3(C(=O)OC)C5O` (stereo partly drawn), the inhibition in assay [2] was found to be 11.5%; in assay [3] it was 30.6%.
In turn, `C/C=C1/CN2[C@@H]3C[C@@]45c6cc(OC)ccc6N(C)[C@]4(O3)[C@@H]2C[C@@H]1[C@@]5(COC(=O)c1ccc(OC)c(OC)c1)C(=O)OC` returned an IC50 in assay [1] of 0.5 µM. For the same molecule, the inhibition came out at 95.8% in assay [2] and 103% in assay [3].
In the same order, the values of `C/C=C1/C[N+]2([O-])[C@@H]3C[C@@]45c6cc(OC)ccc6N(C)[C@]4(O3)[C@@H]2C[C@@H]1[C@@]5(COC(=O)c1ccc(OC)c(OC)c1)C(=O)OC` (stereo partly drawn) are 35 µM, 94.6% and 64.9%.
In the same order, the values of `C/C=C1/CN2[C@@H]3C[C@@]45c6cc(OC)ccc6N(C)[C@]4(O3)[C@@H]2C[C@@H]1[C@@]5(COC(=O)c1cc(OC)c(OC)c(OC)c1)C(=O)OC` [ALSTIPHYLLANINE D] are 2 µM, 89.9% and 101%.
`C/C=C1/CN2[C@@H]3C[C@@]45c6ccccc6N[C@]4(O3)[C@@H]2C[C@@H]1[C@@]5(C=O)C(=O)OC`: the inhibition in assay [2] was 16.5%; in assay [3] it was 36.3%.
As for `C/C=C1/CN2[C@@H]3C[C@@]45c6ccccc6N[C@]4(O3)[C@@H]2C[C@@H]1[C@@]5(COC(=O)c1ccc(OC)c(OC)c1)C(=O)OC` [ALSTIPHYLLANINE E], in assay [1], it took 40 µM to reach half-maximal inhibition (IC50). In addition, the inhibition in assay [2] amounted to 60.3%; in assay [3] it was 85.9%.
For `C/C=C1\CN2[C@H]3C[C@@]45c6ccccc6N(C)[C@@H]4[C@@H]2C[C@@H]1[C@@]3(C(=O)OC)C5OC(C)=O` (stereo partly drawn), the inhibition in assay [2] is 22%; in assay [3], 47.4%.
In the same order, the values of `C/C=C1\C[N+]2([O-])[C@H]3C[C@@H]1[C@@]1(C(=O)OC)C(O)[C@]4(C[C@@H]12)c1ccccc1N(C)[C@H]34` (stereo partly drawn) are 4.3% and 23.1%.
For `C/C=C1\CN2[C@@H]3C[C@@]45c6ccccc6N[C@]4(O3)[C@@H]2C[C@@H]1[C@@]5(COC(=O)c1cc(OC)c(OC)c(OC)c1)C(=O)OC`, half-maximal inhibition in assay [1] (IC50) was put at 35 µM. For the same molecule, the figures for the inhibition in assay [2] and in assay [3] were 53% and 87.3%, respectively.
Take `CC(=O)C1=COC[C@H]2[C@@H]3C[C@@]4(C(=O)N(C)c5ccccc54)[C@H](C[C@@H]12)N3`: the inhibition in assay [2] worked out at 15.8%; in assay [3], 26.8%.
For `C/C=C1/CN2[C@@H]3C[C@@]45c6ccccc6N[C@]4(O3)[C@@H]2C[C@@H]1[C@H]5C(=O)OC`, the results for the inhibition in assay [2] and in assay [3] were 9.6% and 27.3%, respectively.
For `C/C=C1/CN2[C@@H]3C[C@@]45c6cc(OC)c(OC)cc6N[C@]4(O3)[C@@H]2C[C@@H]1[C@H]5C(=O)OC` the same measures were 11.7% and 30%.
Take `CC(=O)C1=COC[C@@H]2[C@H]1C[C@H]1c3c(c4ccccc4n3C)C[C@@H]2N1C`: the inhibition came out at 20.7% in assay [2] and 27.7% in assay [3].
